Compound activity deposited in PubChem BioAssay by several laboratories.
Most compounds without a hit are left out; they make up all but 2.4% or so of the library.
ANO1 block: blocks the mouse calcium-activated chloride channel TMEM16A; Q8BHY3; HEK293 TMEM16A/YFP iodide influx fluorescence, ionomycin; normalized B-score (activity score, 25-100; higher = stronger inhibition) at 10 µM; 1.2% of 310,000 active; AID 588511;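 active = ratio plate-corrected score three or more library SD toward inhibition, starting fluorescence score within five deviations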;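 note: score derived from kinetic fluorescence span divided by baseline fluorescence per well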
UBC13 inh: blocks human UBC13 polyubiquitin chain formation; inhibition, % at 20 µM; AID 485273; TR-FRET; P61088; 0.47% of 330,000 active; in the data active = inhibition above about 45%, passing the limit was not always enough
DNA FID counter: displaces DNA intercalator in HCV helicase counter-screen; AID 1845; 0.17% of 290,000 active; DNA fluorescent intercalator displacement, fluorescence; inhibition, % at 7.9 µM; in the data active = inhibition above about 37%;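 note: 0% = vehicle and 100% = reference compound; higher means more ethidium bromide displaced from hairpin DNA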
ANO1 activ: activators or potentiators of mouse TMEM16A chloride channel; Q8BHY3; HEK293 TMEM16A/YFP-H148Q/I152L, iodide quench fluorescence; hits give low values; B-score at 10 µM; 0.3% of 340,000 active; AID 623877;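 active = fluorescence-ratio B-score plate-corrected deviation score at least 3 library SD below zero, with starting fluorescence score within 5 deviations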;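 note: channel opened by trigger with iodide after compound preincubation; score built on the fluorescence ratio of max minus min over baseline; more negative score means more quench and so TMEM16A activation or potentiation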
Apaf1 inhib: blocks human Apaf-1 apoptosome activity; O14727; reconstituted apoptosome caspase-3 activity, DEVD-Rh110 fluorescence; inhibition, % at 20 µM; 0.71% of 330,000 active; AID 489030; active = inhibition of at least 40% at 20 µM;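 note: plate controls were DMSO wells for no effect and DEVD-CHO caspase inhibitor wells for full effect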
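detection = Rh110 fluorescence intensity | test system = biochemical Apaf-1 apoptosome reconstitution | also added = cytochrome c and DEVD-Rh110 substrate | schedule = 30 min plus 50 min, RT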
TMEM16A reconf: TMEM16A (mouse) chloride channel inhibition, re-confirmation. shares compounds with ANO1 block. HEK293 TMEM16A/YFP-H148Q, iodide quench fluorescence; ionomycin added to raise cell calcium. inhibition, % at 10 µM. 39% of 2,300 active;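 active = mean duplicate percent inhibition, scaled so buffer wells are 0 and the reference blocker 100, over three buffer SD above buffer mean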
HEK293 Ca mobil: calcium mobilization counter-screen hit for TMEM16A inhibitor series; calcium response (% of ionomycin), % at 10 µM; TMEM16A/YFP HEK293, Fluo4 calcium mobilization; 2% of 2,300 active; shares compounds with ANO1 block;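 active = duplicate-averaged calcium signal over 20% of the ionomycin maximum, relative to buffer baseline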;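 note: each well's signal is peak minus trough fluorescence divided by its pre-addition baseline; 0% = buffer wells and 100% = ionomycin wells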
Parental YFP cnt: acts in parental YFP-HEK293 cells lacking TMEM16A, counter-screen; YFP ratio F(max-min)/F0 at 10 µM; shares compounds with ANO1 block; 2,300 tested, under 10 active; AID 652233; iodide YFP quench, ionomycin;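 active = yellow fluorescent protein signal ratio exceeding the buffer control mean by over 5 SD of those controls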;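 note: ratio is mean of duplicate wells from kinetic YFP trace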
ClC-1 rat inh: blocks the rat ClC-1 voltage-dependent chloride channel; shares compounds with ANO1 block; CHO ClC-1-YFP, iodide influx fluorescence quench; iodide control reads 0, buffer control 100; ratio percent, % at 10 µM; 2,300 tested, under 10 active;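 active = duplicate-mean ratio percent above the mean of iodide-only control wells, which defines zero, plus 5 of their SD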;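 note: higher percent means stronger block of ClC-1 iodide influx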
The depositor's hits bear a star; i = inactive; nt = not tested or not shown; ! = not active in a repeat.

SMILES	ANO1 block	UBC13 inh	DNA FID counter	ANO1 activ	Apaf1 inhib	TMEM16A reconf	HEK293 Ca mobil	Parental YFP cnt	ClC-1 rat inh
Cc1ccc(NS(=O)(=O)c2ccc3c(c2)C(=O)c2ccccc2C3=O)c(C)c1	i	nt	6	i	nt	nt	nt	nt	nt
C=CCc1cc(OC)ccc1OCC(O)CN1CCN(c2ccc(OC)cc2)CC1 (stereo not drawn)	25*!	-7	11	i	4	i	i	-1.2	-14
CS(=O)(=O)c1ccc(CNC(=O)C2(C(F)(F)F)CC(CCCO)CCCO2)cc1 (stereo not drawn)	i	8	nt	nt	-5	nt	nt	nt	nt
Cc1cccc(NC(=O)CSCC(=O)N(CCC(C)C)c2c(N)n(Cc3ccccc3)c(=O)[nH]c2=O)c1	i	-3	nt	i	12	nt	nt	nt	nt
Cc1ccnc(NC(=O)c2cccc3ccccc23)c1	i	1	11	i	4	nt	nt	nt	nt
c1ccc(Oc2cccc(OCCCCSc3ncccn3)c2)cc1	100*	6	-3	i	13	i	i	-1.4	-4
COc1ccc(Cl)cc1NC(=O)C(C)N(C)Cc1ccc(C(F)(F)F)cc1 (stereo not drawn)	100*	6	-5	i	25	i	i	-0.83	-6
COc1cc(Cl)c(C)cc1NC(=O)CN1CCN(C(=O)C2CC2)CC1	nt	3	nt	i	-21	nt	nt	nt	nt
N#C/C(=N\Nc1ccccc1Cl)C(=O)c1ccccc1	100*	-4	-1	i	0	i	i	-0.83	-16
CSc1ccc(-c2nc(CSCC(=O)N3CCOCC3)c(C)o2)cc1	25*	0	-30	i	-8	28%*	i	-1.1	-14
CN1C(=O)C2(OCC(COc3ccc(Cl)cc3)O2)c2ccccc21 (stereo not drawn)	100*	-6	-17	i	8	18%*	i	-1	-8
Cc1cccc(C)c1OCc1cc(C(=O)N2CCC(c3ccncc3)CC2)no1	25*	-4	-39	i	16	21%*	i	-1	-22
N#C/C(=C\C=C\c1ccccc1)c1nc(-c2ccc3c(c2)OCO3)cs1	i	9	-7	i	7	nt	nt	nt	nt
CC1(C#N)c2ccccc2C(Br)=CN1C(=O)c1ccccc1 (stereo not drawn)	i	11	nt	i	-2	nt	nt	nt	nt
N#Cc1c(N)nc(SCc2ccncc2)c(C#N)c1-c1cccs1	i	26	1	i	14	nt	nt	nt	nt
CC(C)Cc1csc(NC(=O)c2ccc(Br)cc2)c1C(=O)O	100*	-12	-17	i	0	i	i	-1.2	-14
CCc1nnc(NC(=O)CCC(=O)N2CCC(Cc3ccccc3)CC2)s1	i	6	-60	i	12	nt	nt	nt	nt
COc1ccc(-c2csc(NC(=O)CS(=O)(=O)c3ccc(F)cc3)n2)cc1OC	i	3	nt	i	12	nt	nt	nt	nt
CN(C)C1=NCCN1CCc1ccc(F)cc1	i	-1	nt	i	-5	nt	nt	nt	nt
Cc1ccc(S(=O)(=O)n2nc(OC(=O)c3c(-c4ccccc4Cl)noc3C)cc2N)cc1	i	-6	-7	i	18	nt	nt	nt	nt
COc1cc(CCCN2C(N)=NC[C@@H]2c2ccccc2)cc(OC)c1OC	i	-2	nt	i	0	nt	nt	nt	nt
CCOc1cc(CNCC(C)C)cc(Cl)c1OCc1ccccc1	i	14	22	i	0	nt	nt	nt	nt
Cc1c(N/N=C(\C#N)C(=O)c2ccccc2)c(=O)n(-c2ccccc2)n1C	nt	nt	-8	i	nt	nt	nt	nt	nt
O=S(=O)(NCC(c1cccs1)N1CCc2ccccc2C1)c1ccccc1 (stereo not drawn)	i	2	nt	i	21	35%*	i	-1.1	-4
